From ChEMBL document CHEMBL1147063, “Diazonamide toxins reveal an unexpected function for ornithine delta-amino transferase in mitotic cell division” (2007) come the findings set out here.

Calls of active or inactive are those of the source. The rule behind the calls is not given here.

For test [1], the system named is HeLa. As to the kind of experiment: Cell cycle arrest in human HeLa cells by accumulation at 2N stage at 30 nM after 24 hrs. The format is functional. An outline of the steps: (§1)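 HeLa cells exposed to 30 nM compound for the indicated times. DNA content measured by FACS to score 2N versus tetraploid (4N) populations.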
Test [2] concerns HeLa. As to the kind of experiment: Cell cycle arrest in human HeLa cells by accumulation at 4N stage at 30 nM after 24 hrs. The format is functional. An outline of the steps:
as §1

Test [3] concerns HeLa. As to the kind of experiment: Antimitotic activity in human HeLa cells. The format is functional, cell-based.
Test [4] can be described thus: Binding affinity to tubulin.
Test [5] deals with T1, Ornithine aminotransferase, mitochondrial (Homo sapiens) (UniProt P04181).
T1 sequence (whole entry): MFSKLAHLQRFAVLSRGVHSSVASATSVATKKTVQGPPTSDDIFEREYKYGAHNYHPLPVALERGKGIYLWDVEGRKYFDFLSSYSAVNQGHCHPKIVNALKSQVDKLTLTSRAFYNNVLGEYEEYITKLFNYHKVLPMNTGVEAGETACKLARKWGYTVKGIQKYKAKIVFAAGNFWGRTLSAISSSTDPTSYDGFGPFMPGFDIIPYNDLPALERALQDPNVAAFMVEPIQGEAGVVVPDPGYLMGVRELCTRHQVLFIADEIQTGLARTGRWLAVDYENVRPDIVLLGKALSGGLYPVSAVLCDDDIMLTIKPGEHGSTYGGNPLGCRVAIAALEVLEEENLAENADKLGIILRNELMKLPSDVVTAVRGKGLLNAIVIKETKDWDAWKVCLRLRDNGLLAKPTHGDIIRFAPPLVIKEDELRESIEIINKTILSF
As to the kind of experiment: Binding affinity to ornithine delta-amino transferase in human HeLa cells by silver stained SDS/PAGE method. In kind it is cell-based. Put shortly:
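HeLa nuclear extract, dialysed into buffer B (20 mM Hepes-KOH pH 7.5, 10 mM KCl, 1.5 mM MgCl₂, EDTA, EGTA, DTT, PMSF, plus 150 mM NaCl) with 0.1% Nonidet P-40. Extract fractionated on Hitrap Q anion exchange; fractions incubated overnight at 4°C with biotinylated probe precoupled to avidin agarose. Bound proteins resolved by silver-stained SDS/PAGE; specific ~50 kDa bands identified by mass spectrometry.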

Test [6] addresses T2, Ornithine aminotransferase, mitochondrial (Mus musculus) (UniProt P29758).
T2 sequence (whole entry): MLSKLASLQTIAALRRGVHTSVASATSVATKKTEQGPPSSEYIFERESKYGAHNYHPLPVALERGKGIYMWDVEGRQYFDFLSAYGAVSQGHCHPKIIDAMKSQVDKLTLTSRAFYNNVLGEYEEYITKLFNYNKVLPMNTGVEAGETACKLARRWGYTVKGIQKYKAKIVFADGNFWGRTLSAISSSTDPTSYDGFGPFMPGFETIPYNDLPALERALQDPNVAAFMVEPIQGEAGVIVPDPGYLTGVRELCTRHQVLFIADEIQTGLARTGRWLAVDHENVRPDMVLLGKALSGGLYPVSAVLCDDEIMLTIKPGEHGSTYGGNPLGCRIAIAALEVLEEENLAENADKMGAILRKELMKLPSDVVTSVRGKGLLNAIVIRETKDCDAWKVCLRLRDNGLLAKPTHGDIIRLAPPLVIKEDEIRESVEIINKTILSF
As to the kind of experiment: Inhibition of ornithine delta-amino transferase activity in mouse liver mitochondria. An outline of the steps: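 Crude OAT prepared from mouse liver. Enzyme added last with a compound dilution series; shaken at 37°C for 20 min. Δ¹-pyrroline-5-carboxylate detected by reaction with o-aminobenzaldehyde; absorbance read at 443.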

Another test has as its system Xenopus. As to the kind of experiment: Effect on RanGTP L43E mutant-stimulated microtubule aster formations in Xenopus egg extract.
Test [7] concerns Ornithine aminotransferase, mitochondrial (Xenopus laevis). The test can be described thus: Binding affinity to ornithine delta-amino transferase in RanGTP L43E mutant pre-treated Xenopus egg extracts. Particulars: egg extract.
Test [8] has as its system HeLa. The test can be described thus: Cell cycle arrest in human HeLa cells assessed as phosphorylated histone H3 level at 30 nM after 24 hrs. The format is functional, cell-based. An outline of the steps:
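HeLa cells dosed with 30 nM compound for a time course. Cell extracts immunoblotted for phosphorylated histone H3 as mitotic marker, with actin as loading reference.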

The test system of test [9] is HeLa. As to the kind of experiment: Cell cycle arrest in human HeLa cells assessed as abnormal spindle structure formation at 30 nM after 24 hrs. In kind it is functional, cell-based. An outline of the steps: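 HeLa cells grown 24 h with or without 30 nM compound, then fixed in 4% formaldehyde. Stained with anti-α-tubulin monoclonal (1:1,000) and DAPI; spindle and nuclear morphology imaged by confocal microscopy. Abnormal mono-/multipolar spindles and multinucleate cells counted as a percentage of cells.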

In a further test the test system is U2OS. As to the kind of experiment: Cell cycle arrest in human U2OS cells assessed as abnormal spindle structure formation at 30 nM after 16 hrs. In kind it is functional, cell-based.

On to `[H][C@]12Nc3c4cccc3[C@]13C1=C(N=C(O1)[C@H](C(C)C)NC(=O)[C@@H](NC(=O)[C@@H](O)C(C)C)Cc1ccc(c3c1)O2)c1nc(Cl)c(o1)-c1c(Cl)[nH]c2cccc-4c12` [DIAZONAMIDE A], for which the Activity was 6.9% in the test on HeLa [1] and 85.69% with HeLa [2].
As for `CC(CCCCNC(=O)CCCC[C@@H]1SC[C@@H]2NC(=O)N[C@@H]21)[C@H](O)C(=O)N[C@H]1Cc2ccc3c(c2)[C@]24C5=C(N=C(O5)[C@H](C(C)C)NC1=O)c1nc(Cl)c(o1)-c1c(Cl)[nH]c5cccc(c15)-c1cccc2c1O[C@@H]4O3` (stereo partly specified), the result (in the test on HeLa [3]; in [5]; with Xenopus) was Active. Also, the result in test [4], in test [6] and in [7] was inactive.
For `CC(C)[C@H](O)C(=O)N[C@H]1Cc2ccc3c(c2)[C@]24C5=C(N=C(O5)[C@H](C(C)C)NC1=O)c1nc(Cl)c(o1)-c1c(Cl)[nH]c5cccc(c15)-c1cccc2c1N[C@@H]4O3`, the outcome with HeLa [8], with HeLa [9] and with U2OS was Active. The result in test [6] was inactive.
Consider `CC(CCCCNC(=O)CCCC[C@@H]1SC[C@@H]2NC(=O)N[C@@H]21)[C@H](O)C(=O)N[C@H]1Cc2ccc3c(c2)[C@]2(C4=C(c5nc(Cl)c(-c6c(Cl)[nH]c7ccccc67)o5)N=C(O4)[C@H](C(C)C)NC1=O)c1ccccc1O[C@@H]2O3` (stereo partly specified), for which the result in test [4] and in [5] was inactive.
In the case of `CC(C)[C@H](O)C(=O)N[C@H]1Cc2ccc3c(c2)[C@]24C5=C(N=C(O5)[C@H](C(C)C)NC1=O)c1nc(Cl)c(o1)-c1c(Cl)[nH]c5cccc(c15)-c1cccc2c1O[C@@H]4O3`, the result in [6] was inactive.
With `C#CC(N)CCC(=O)O` (stereo unspecified), in [6], the outcome was Active.
